Screening results as filed in PubChem.
SENP1 inh: SENP1 (human) catalytic domain inhibition. 360,000 tested, 0.21% active. recombinant SENP1 catalytic domain, CyPet-SUMO1-YPet FRET cleavage. Q9P0U3. inhibition, % at 10 µM;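 active = inhibition at least 30% at 10 µM, raw YFP signal under a set limit, fluorescence ratio 0.5 to 1.5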;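 note: 0% = enzyme with DMSO and 100% = no enzyme wells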
Target sequence (Q9P0U3 419-644 limits assumed): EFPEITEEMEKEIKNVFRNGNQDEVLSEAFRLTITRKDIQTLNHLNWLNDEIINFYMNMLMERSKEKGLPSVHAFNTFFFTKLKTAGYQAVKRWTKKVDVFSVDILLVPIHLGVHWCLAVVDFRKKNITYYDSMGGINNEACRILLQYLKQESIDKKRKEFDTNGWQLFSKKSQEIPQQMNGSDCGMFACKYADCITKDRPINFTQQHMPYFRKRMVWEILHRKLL
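Test system: recombinant human SENP1 catalytic domain, His6-tagged / Medium: pH 8 Tris buffer with EDTA, NaCl, BME, BSA, NP40, catalase / Also added: SUMO1 FRET substrate flanked by Cypet and Ypet, 25 nM / Times: 50 min reaction at room temperature / Signal: FRET, CFP and YFP emission / Control set: no-enzyme low control and enzyme-plus-DMSO high control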
SENP6 inh: SENP6 protease inhibition | AID 2599 | Recombinant SENP6 catalytic domain, aminoluciferin luminescence | inhibition, % at 10 µM | Q9GZR1 | 330,000 tested, 1.8% active;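 active = inhibition above about 50% at the single tested dose, limit read from the data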;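 note: plate controls were DMSO wells with enzyme for no effect and DMSO wells lacking enzyme for full effect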
SENP8 block-1: blocks human SENP8 cleavage of Nedd8 substrate. Q96LD8. 360,000 tested, 0.64% active. recombinant SENP8, Nedd8 substrate fluorescence. inhibition, % at 20 µM; in the data active = inhibition mostly above about 40%, no sharp cut-off; inactive = mostly below about 27%
Platelet DG rel: platelet dense granule release activity; human platelet-rich plasma, SFLLRN dense granule ATP release, luminescence; inhibition, %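 (compounds screened at 7.5 µM in platelet-rich plasma)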; 300,000 tested, 0.22% active; AID 1663;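 active = mean replicate score, as percent of positive control, at or above 50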
SENP7 inh: inhibitors of human SENP7 protease; recombinant SENP7, Z-RLRGG-aminoluciferin luminescence, 40 min; inhibition, % at 5 µM; 330,000 tested, 1.5% active; AID 434973;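 active = inhibition above about 50% at the single test dose, limit read from the data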;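 note: plate controls were DMSO with enzyme for no effect and no enzyme buffer wells for full effect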
SENP8 block-2: blocks the human protease SENP8; Q96LD8; purified SENP8, Z-RLRGG-aminoluciferin cleavage, luminescence; inhibition, % at 10 µM; 330,000 tested, 1.2% active; in the data active = inhibition above about 50%
SENP8 confirm: human SENP8 inhibition, confirmed; shares compounds with SENP7 inh; Recombinant SENP8, Z-RLRGG-aminoluciferin luminescence, 60 min; inhibition, % at 12.5 µM; 6,200 tested, 40% active; AID 488912;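 active = mean inhibition across replicates above about 50%, limit read from the data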
SENP6 conf: confirmation of human SENP6 protease inhibitors; shares compounds with SENP7 inh; recombinant SENP6, Z-RLRGG-aminoluciferin luminescence; inhibition, % at 12.5 µM; 6,200 tested, 58% active; AID 488915
SENP7 confirm: confirmation of human SENP7 protease inhibitors; recombinant SENP7, Z-RLRGG-aminoluciferin luminescence, 40 min; AID 488917; shares compounds with SENP7 inh; 6,200 tested, 69% active; inhibition, % at 12.5 µM
Casp3 select: inhibits human caspase-3 in SENP selectivity test. purified caspase-3, Z-DEVD-aminoluciferin luminescence, 60 min. inhibition, % at 12.5 µM. AID 488918. 6,200 tested, 60% active. shares compounds with SENP7 inh;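 active = mean inhibition above about 50%, limit read from the data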;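 note: plate controls were enzyme with DMSO for no effect and wells without caspase-3 for full effect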
Target sequence (P42574 28-227 limits assumed): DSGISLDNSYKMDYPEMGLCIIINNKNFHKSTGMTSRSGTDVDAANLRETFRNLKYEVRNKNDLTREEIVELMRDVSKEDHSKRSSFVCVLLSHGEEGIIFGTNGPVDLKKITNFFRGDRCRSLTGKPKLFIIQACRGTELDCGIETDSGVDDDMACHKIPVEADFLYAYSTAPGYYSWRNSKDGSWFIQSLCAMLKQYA
SENP luc ctr: counter-screen for SENP inhibitors: luminescence interference. shares compounds with SENP7 inh. Pre-incubated SENP8/Z-RLRGG-aminoluciferin, luciferase luminescence interference. inhibition, % at 12.5 µM. 6,200 tested, 39% active. AID 488919;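 active = mean inhibition above about 50% when retested at one dose, limit read from the data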;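 note: plate controls were DMSO wells with completed reaction for no effect and substrate without enzyme for full effect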
* = called active by the depositor; / = no result given. The list is not random: actives were taken first. Their share in the collection is about 2.6%.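 Rule for the calls, unless noted: active = mean inhibition above about 50% in the one-dose retest (limit read from the data); inactive = the rest.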

SMILES	SENP1 inh	SENP6 inh	SENP8 block-1	Platelet DG rel	SENP7 inh	SENP8 block-2	SENP8 confirm	SENP6 conf	SENP7 confirm	Casp3 select	SENP luc ctr
COC(=O)c1ccc(-c2nc(-c3ccc(Br)o3)no2)cc1	3	0	10	6	52*	-5	-13	-7	18	16	2
O=C(CCCO)c1ccc2c(c1)OCCO2	2	0	3	-3	7	-2	/	/	/	/	/
COc1ccc(C2Nc3cccc4cccc(c34)N2)cc1	-15	64*	-5	3	3	14	14	17	13	4	7
COc1ccc(C=CC(=O)c2ccc3cc(OC)c(OC)cc3c2)cc1OC	-32	/	-370	/	/	/	/	/	/	/	/
Cc1cc(=O)oc2cc(N3C(=O)CC(Cc4ccccc4)C3=O)ccc12 (stereo not given)	-2	-1	-120	1	14	-1	/	/	/	/	/
Cc1ccc(-c2cc(NC(=O)c3ccccc3)on2)cc1	2	50*	9	7	87*	52*	34	43	92*	63*	2
O=C(COc1ccc(Br)cc1Br)NC(=S)N1CCCc2ccccc21	-30	-7	12	0	10	1	/	/	/	/	/
COc1ccccc1Cn1c(/C=C/c2ccccc2)nc2ccccc21	3	11	-324	-5	5	2	/	/	/	/	/
COc1cc(SC)ccc1C(=O)Nc1ccc2c(c1)OCCO2	0	79*	3	4	81*	63*	80*	81*	95*	75*	64*
Cn1c(COc2ccc(F)cc2)nc2ccccc21	-1	62*	4	5	61*	47	60*	58*	83*	76*	64*
NS(=O)(=O)c1ccc(NC(=O)COC(=O)c2ccc([N+](=O)[O-])s2)cc1	1	-19	38	7	33	59*	37	86*	47	19	8
O=C1c2ccccc2-c2nnc(-c3ccc(O)cc3)cc21	0	99*	5	15	100*	96*	95*	94*	101*	96*	16
CCc1sc(C(=O)Nc2nc(C)cs2)cc1C	-2	85*	-44	6	65*	68*	70*	69*	92*	69*	69*
O=C1COc2ccc(S(=O)(=O)N3CCC(C(=O)NCc4ccccc4)CC3)cc2N1	1	26	8	6	-7	0	/	/	/	/	/
Cc1cc(-c2csc(Nc3ccccn3)n2)ccc1F	1	75*	12	7	67*	59*	50	76*	92*	37	40
Cc1ccc(NC(=O)c2cc3ccccc3oc2=O)cc1S(=O)(=O)N(C)C	0	36	9	8	73*	25	22	25	17	39	7
CCN1c2cccc3cccc(c23)S1(=O)=O	1	-10	-301	3	-5	-5	/	/	/	/	/
O=C(NNC(=O)c1ccc(-c2ccccc2)cc1)c1ccccc1	3	-5	10	5	62*	30	34	41	82*	80*	47
C[C@@H]1CCCN1[C@@H]1CS(=O)(=O)N[C@H]1COCc1ccccc1	-22	/	15	/	/	/	/	/	/	/	/
CN(C)c1ccc(C=Nc2cnn(C)c2C(N)=O)cc1	-63	73*	-49	/	77*	68*	10	45	78*	62*	24
CN(CC(=O)Nc1ccccc1Cl)C(=O)COC(=O)c1ccc([N+](=O)[O-])s1	3	70*	15	/	16	69*	78*	85*	28	49	-10
Cc1ccc(NC(=O)c2ccccn2)c(Br)c1	1	82*	10	11	73*	72*	66*	83*	79*	64*	34
Nc1ccc2nc(-c3ccc(N)c(Cl)c3)[nH]c2c1	-9	60*	-449	20	34	35	62*	59*	81*	78*	63*
O=C(O)CCCCNS(=O)(=O)/C=C/c1ccccc1	1	-12	7	-3	-12	-9	/	/	/	/	/
Cc1cccc(-c2cnn(-c3ccccc3)c2N)c1	-1	50*	7	6	66*	44	42	42	81*	64*	64*
SMILES	SENP1 inh	SENP6 inh	SENP8 block-1	Platelet DG rel	SENP7 inh	SENP8 block-2	SENP8 confirm	SENP6 conf	SENP7 confirm	Casp3 select	SENP luc ctr
NC(=O)c1ccccc1NC(=O)c1ccc2c(c1)OCO2	-2	70*	-11	20	70*	57*	-22	52*	88*	81*	39
COc1cc(/C=N/NC(=S)Nc2cccc(C(=O)O)c2)ccc1O	-2	15	-136	27	6	-3	/	/	/	/	/
COc1ccc(CNC(=O)c2ccc3c(c2)N(C)CCS3)cc1	-3	-10	-398	0	-5	-2	/	/	/	/	/
CN(c1ccc(C(=O)Nc2ccc3c(c2)OCO3)cc1)S(C)(=O)=O	3	82*	29	83*	79*	55*	42	42	74*	73*	48
CN(CC(=O)Nc1cccc(F)c1)CC(=O)Nc1ccccc1[N+](=O)[O-]	0	13	10	/	-2	-2	/	/	/	/	/
CSc1ccc(/C=N/NC(=O)C[n+]2ccccc2)cc1	0	-10	8	4	3	5	/	/	/	/	/
N#CCCSc1ncnc2c1oc1ccccc12	2	6	24	17	2	1	/	/	/	/	/
O=C1C(Cc2ccccc2)C(c2ccccc2)N1c1ccccc1 (stereo not given)	1	-1	10	-3	1	-3	/	/	/	/	/
CCCCOc1ncnc2c1[nH]c1ccc(OC)cc12	/	34	/	4	77*	16	27	29	48	46	5
CCC(=O)Oc1ccc(-c2cnc3ccccc3n2)cc1	-1	94*	-26	24	94*	89*	-15	92*	101*	88*	38
CC(C)Cc1nc2oc3c(NCC(C)O)ncnc3c2c2c1CCCC2 (stereo not given)	-1	-6	-432	-4	5	10	/	/	/	/	/
O=C(NC(=S)Nc1ccc2c(c1)OCCO2)c1ccc(F)cc1Cl	1	-6	15	6	0	-2	/	/	/	/	/
